Reference: ChEMBL document CHEMBL4513216, “Probing the Open Global Health Chemical Diversity Library for Multistage-Active Starting Points for Next-Generation Antimalarials” (ACS Infect Dis, 2020)

experiment: Toxicity liver stage against HepG2, at 10uM; assay type: cell-based; design: test concentration 10 uM, cell line HepG2-A16-CD81EGFP; details: human, HepG2-A16-CD81EGFP cells; read-out: INHIBITION
Method in brief: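 Uninfected HepG2-A16-CD81EGFP cells, 3 × 10^3 per well, 1536-well, plated on prespotted compound at 10 μM final, parasite-free screening media added to match infected plates; puromycin 10 μM positive, DMSO 0.5% negative; run in parallel with 48 h PbLuc assay at 37 °C, 5% CO2; viability by CellTiter-Glo luminescence, normalized to controls.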

Structure (SMILES) | cytotoxicity at 10 µM [%]
CS(=O)(=O)NC[C@]12COC[C@H]1CN(C(=O)C1CC(F)(F)C1)C2 | -95.5
CC(O)c1cn(CC2CCN(C(=O)CN3CCCC3=O)CC2)nn1 (centres undefined) | 2.31
CN(C)CCN1C(=O)CCC12CCN(C(=O)c1cccnc1)CC2 | 6.41
O=C(NC[C@]12COC[C@H]1CN(Cc1nccs1)C2)c1cscn1 | -1.11
CN(Cc1ccc(F)cc1)CC1(O)CCN(C(=O)c2ccn(C)n2)C1 (centres undefined) | -6.41
CCCS(=O)(=O)N1CCC(n2nc(-c3cc(C)oc3C)ccc2=O)CC1 | 14.6
CN1CCC(C)(CNC(=O)c2ccc(SCc3cccnc3)cc2)CC1 | 12.4
c1cnc2nc(N3CCCC3c3nnc4n3CCCCC4)ccc2n1 (centres undefined) | 4.21
COc1ccc(-c2nc(CSC3CCCCNC3=O)co2)cc1 (centres undefined) | 20.9
c1coc(-c2noc(CN3CCC(c4ccn[nH]4)CC3)n2)c1 | -8.19
CSC(C)C(=O)NS(=O)(=O)c1ccc(F)c(C(F)(F)F)c1 (centres undefined) | -6.52
Cn1cc(CN2C[C@@H]3CCCO[C@@H]3[C@H](N3CCCC3=O)C2)cn1 | 1.27
Cc1ncoc1C(=O)N1CCOC(Cc2ccccc2)C1 (centres undefined) | 2.23
CS(=O)(=O)N1CCCCC12CCN(C(=O)c1ccccc1)C2 (centres undefined) | -148
Cc1cccc(CN2CCC3(CCCN(Cc4cnn(C)c4)C3)C2=O)n1 (centres undefined) | 6.02
CO[C@H]1CCN(S(=O)(=O)N(C)C)[C@@H]2CN(Cc3cccnc3)C[C@H]12 | 11.9
CCn1cnnc1C1CCN(C(=O)c2ccccc2F)CC1 | -5.13
CCOC(=O)CC(NC(=O)c1cn(Cc2ccccc2F)nn1)C(C)C (centres undefined) | -0.99
CCCC(C)C(=O)N1CCC(c2cc(N3CCOCC3)nc(C)n2)CC1 (centres undefined) | -3.35
O=S(=O)(c1ccc(Cl)s1)N1CCCC(c2ncc[nH]2)C1 (centres undefined) | 6.68
CCCn1nnnc1CN(c1ccc(C)cc1)C(C)C | 4.15
CC(C)NC(=O)C1CN(C(=O)c2cccs2)CC12CCOCC2 (centres undefined) | -3.59

Structure (SMILES) | cytotoxicity at 10 µM [%]
CC(C)OCc1ccc(CNC(=O)NC2(CO)CCCC2)cc1 | -48.9
Cc1noc2ncc(C(=O)N3CCCC3c3ccncc3)cc12 (centres undefined) | -5.66
Cc1cccc(N2CCOCC3(C2)CN(c2ccoc2)C(=O)CO3)n1 (centres undefined) | 4.39
Cc1nn(C)c(Cl)c1C1CCCN1C(=O)CCNc1ncccn1 (centres undefined) | -7.42
O=C(c1ccncc1Cl)N1CCN(Cc2ccco2)C(CCO)C1 (centres undefined) | -9.84
Cc1occc1C(=O)N1CCCN(Cc2nccn2C(C)C)CC1 | -9.24
c1nnc(Nc2cncc(C3CCCN3CC3CC3)n2)s1 (centres undefined) | 3.01
O=C(NCc1ccco1)[C@H]1CC[C@@H]2[C@@H](CCN2c2ncccn2)O1 | -69.6
O=C(NCCn1cccc1)C1CCCOC1 (centres undefined) | 3.03
CC(Cc1ccco1)NC(=O)CSc1nnc[nH]1 (centres undefined) | 13
Cc1csc(CN2C[C@@H]3CN(C)CCO[C@@H]3C2)n1 | -105
CN1CCN(c2ncnc3c2c(C(=O)NC2CC2)c2ccccn23)CC1 | 3.34
Cc1ncc2c(n1)CN(Cc1nc(Cc3ccccc3)no1)CC2 | -12.4
COCc1ncn(Cc2nc(-c3ccco3)oc2C)n1 | -8.53
c1ccc(-c2cc(CNCCN3CCOCC3)c3nnnn3c2)cc1 | -17.6
CCC1CN(c2cnn(-c3ccccc3)c(=O)c2Cl)CCO1 (centres undefined) | -17.4
CC(C)(CO)Nc1cc(-c2ccncc2)ncn1 | -0.89
Cc1ccc(N2CCC3(CCN(C(=O)N(C)C)CC3)CC2)nn1 | 5.73
COc1ccc(F)cc1C[S+]([O-])CC(=O)NCc1ccccc1 (centres undefined) | -8.97
CC(NC(=O)NCc1ccccn1)c1cccs1 (centres undefined) | -14.4
CN1CCN(C(=O)CCc2cccnc2)c2ccc(F)cc21 | -2.23
OC1CCN(C2CCN(Cc3cccc(Cn4cccn4)c3)CC2)CC1 | -1.47

Structure (SMILES) | cytotoxicity at 10 µM [%]
O=C1[C@@H]2CCN(C3CCC3)C[C@@H]2OCCN1Cc1ccncc1 | -135
Cc1cnc(N2CC[C@@]3(O)CCCC[C@H]3C2)nc1-c1ccnn1C | 0.276
COc1c(C)cnc(CN2CCC(C(=O)N(C)C)CC2)c1C | -12.6
O=C(c1cc(COc2ccc3c(c2)OCO3)[nH]n1)N1CCCCO1 | -2.47
CSc1ccc(CN(CCO)C(=O)CCNC(C)=O)cc1 | 5.42
CCOc1ccc(-c2ccnc(C3CC3)n2)cc1C(=O)O | -0.173
Cc1[nH]ccc1C(=O)N[C@H]1CN(S(C)(=O)=O)C[C@@H]1C1CC1 | 3.28
Cc1cc(C(=O)N2CC[C@@H]3CO[C@@H](CN4CCCC4)[C@@H]3C2)no1 | 7.61
FC(F)(F)c1cc(-c2cccs2)nc(N2CCN3CCCC3C2)n1 (centres undefined) | 10.7
CC(C)CNC(=O)[C@H]1CCS(=O)(=O)[C@@H]2CN(Cc3ccc(Cl)cc3)C[C@H]12 | -13.9
N#CC1(NC(=O)COc2cc(Cl)cc(Cl)c2)CCOCC1 | -2.53
O=C(c1cscn1)N1CC[C@]2(C[C@@H](OCCN3CCCC3)CO2)C1 | 0.462
CCC1CN(C(=O)c2csc3nc(-c4ccc(Cl)cc4)cn23)CCN1 (centres undefined) | 1.6
CCc1nc(CCNC(=O)C2CCOC2)sc1C (centres undefined) | -20.4
O=C(Nc1cnccn1)[C@@H]1COC[C@H]2CN(c3ncc(F)cn3)C[C@H]21 | -11.7
Cc1ccn(CCNc2ncnc3c2CCN(S(C)(=O)=O)CC3)n1 | -3.03
Cc1cc(C)nc(CCNC(=O)C(c2ccc(F)cc2)N(C)C)n1 (centres undefined) | -40.1
CCn1cc(CNC(=O)CCc2nnc(-c3ccc(C)s3)o2)cn1 | -2.83
O=C(Cc1cccnc1)N1C[C@H]2CC[C@@H](C1)N(Cc1ccccc1)C2=O | 7.93
O=C1CN(C(=O)CSC2CCCc3ccccc32)CCN1 (centres undefined) | -9.45
O=c1[nH]c(NC2CCCC2)nc2nccc(-c3ccsc3)c12 | -12.1
Cn1c(CCNc2nccnc2C#N)nc2ccc(F)cc21 | -6.92

Structure (SMILES) | cytotoxicity at 10 µM [%]
Cc1ccc(CN(CCCN2CCOCC2)Cc2cnc(C)n2C)o1 | -24
COCCNC(=O)N1CCCCC1CNC(=O)Nc1ccccc1 (centres undefined) | -0.244
O=C(NCCn1ccnc1)N1CCCC1c1ccc2c(c1)OCCO2 (centres undefined) | -8.16
CCC(=O)N1CCc2[nH]cnc2C12CCN(C1CCOCC1)CC2 | -6.47
CCn1ccnc1CN1CCC(=O)N(CC2CC2)C(C(C)C)C1 (centres undefined) | -10.3
CN(C)CCCNC(=O)c1cc(-c2ccc3c(c2)CCO3)n[nH]1 | -12.8
O=C(NCc1ccnc(OCC2CC2)c1)C1Cc2ccccc2O1 (centres undefined) | -0.483
c1ncn(CC2CN(CC3CCCC3)CCO2)n1 (centres undefined) | 4.93
CC(C)c1ccccc1NC(=O)N1C[C@H]2CC[C@@H](C1)N(C)C2=O | -3
O=C1NCCCCC1NC(=O)C1(c2cccc(Cl)c2)CC1 (centres undefined) | 2.68
O=C(NCC1CC1)[C@@H]1CCO[C@@H]2CCN(Cc3ccsc3)C[C@H]21 | -76.5
Cc1nnc(N2CCOC(C)(C(=O)N(C)C)C2)c2ccccc12 (centres undefined) | 10.4
CS(=O)(=O)N1CCOC2(CCCC2)C1 | -4.7
CN1C(Cn2cccn2)C[C@@H]2CN(Cc3ccccn3)CC[C@@H]21 (some centres undefined) | 0.763
CCc1noc(CS(=O)(=O)Cc2ccccc2C)n1 | 16.8
CC(C)(NCC(=O)NCCC#N)c1ccc2c(c1)OCCO2 | -4.03
CO[C@H]1CNC[C@@H]1NC(=O)c1cc(C)nc2c(C)cc(C)cc12 | 4.12
CSCC(=O)NC1(c2cccc(Cl)c2)CC1 | -1.54
O=C(N1CCCC1)N1Cc2nccn2CC(COc2cccnc2)C1 (centres undefined) | 0.997
CCCc1nc(C)cc(N2CCNC(C(=O)Nc3ccc(C)nc3)C2)n1 (centres undefined) | -48.5
CSCC(=O)N1CCc2c(cnc(C)c2-c2noc(-c3cc[nH]n3)n2)C1 | 1.87
COc1ccc([C@@H]2CN(C(=O)CCc3cc(Cl)no3)C[C@H]2N(C)C)cc1 | 6.1

Structure (SMILES) | cytotoxicity at 10 µM [%]
COC(=O)Cn1nc(-c2ccccc2F)ccc1=O | 8.01
NCCC(Cc1ccccc1)c1ccco1 (centres undefined) | 0.45
O=C(NC1CCCN(CCCc2ccccc2)C1)c1ccc(Cl)s1 (centres undefined) | 57.5
Cc1ncc(CNCC(=O)NCC(F)(F)F)n1-c1ccccc1 | 5.57
c1ccc2oc(CCCN3CCCCC3Cn3cncn3)nc2c1 (centres undefined) | -10.2
Cc1ccc(CN2C[C@@H](C(=O)O)[C@H](c3ccccn3)C2)o1 | -3.88
Cc1ccc(OCc2occc2C(=O)N2CC[C@H](CO)[C@@H](O)C2)cc1 | 14.3
CCn1cc(NC(=O)C2CCN(CCOC(C)C)CC2)cn1 | -5.4
CC(C)N(C)Cc1n[nH]c2c1CCN(C(=O)c1ccc[nH]1)C2 | -133
O=C(CCc1nnc2ccccn2c1=O)NCc1cccnc1 | -1.74
COCCNC(=O)N1CCN(C(=O)c2nsc3ccc(C)cc23)CC1 | 7
Cc1cc(NCCSc2nccn2C)n2nc(C)c(C)c2n1 | 9.75
Cc1nccc(-c2cccc(NCC(=O)N3CCCC(C)C3)c2)n1 (centres undefined) | -6.27
CC(C)NC(=O)CS(=O)(=O)c1cc2c(cc1Cl)OCCO2 | -2.46
O=C1NCC(C(=O)Nc2ncc(Cc3ccccc3)s2)N1 (centres undefined) | 5.92
O=S(=O)(NCc1ccccc1Cn1cncn1)C1CCCC1 | 0.674
COc1ccc(N2CCN(Cc3nc(CSC)no3)CC2=O)cc1 | 1.44
Cc1nc(CN2C(=O)CCC23CCN(Cc2ccccn2)CC3)cs1 | -2.71
Cc1ccc(CNC(=O)CCN2CCN(c3ccccn3)CC2)n1C | 19.8
Nc1ncc(CN2C[C@H](C3CC3)[C@@H](N)C2)cn1 | -44.6
COc1ccccc1CN1CCC(O)(Cn2ccc3ncccc32)CC1 | -0.692
